From ChEMBL document CHEMBL1155297, “Synthesis, antimicrobial and antioxidant activities of substituted pyrazoles, isoxazoles, pyrimidine and thioxopyrimidine derivatives” (2009)
In brackets after ≈: the same amount, converted by molar mass.

Tests used:
Format in all cases: functional
[1] = tested on: Bacillus subtilis; experiment: Antibacterial activity against Bacillus subtilis NCIM 2063 at 100 ug/disk after 24 hrs by agar disk diffusion method; conditions: NCIM 2063, 24 h, read-out: IZ
How it was run: (§1)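 Agar disc diffusion on nutrient agar plates pre-inoculated with each bacterium. Sterile 6 mm filter-paper discs were moistened with compound in DMSO at the stated per-disc amount. Plates were incubated at 37 °C, and the growth-inhibition zone diameter was read after 24 h. Each determination was run in triplicate, and the mean of three independent readings is reported.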

[2] = tested on: Klebsiella pneumoniae; experiment: Antibacterial activity against Klebsiella pneumoniae NCIM 2957 after 24 hrs by microdilution susceptibility method; conditions: NCIM 2957, 24 h
How it was run: (§2)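 MIC by microdilution susceptibility; compounds in DMSO, bacterial suspensions inoculated into wells. Incubation was at 36 °C for 24 h. MIC is the lowest compound concentration showing no turbidity. Chloramphenicol served as reference antibacterial.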

[3] = tested on: Staphylococcus aureus; experiment: Antibacterial activity against Staphylococcus aureus NCIM 5021 at 100 ug/disk after 24 hrs by agar disk diffusion method; conditions: NCIM 5021, 24 h, read-out: IZ; how it was run: as §1
[4] = tested on: Proteus vulgaris; experiment: Antibacterial activity against Proteus vulgaris NCIM 2027 at 200 ug/disk after 24 hrs by agar disk diffusion method; conditions: NCIM 2027, 24 h, read-out: IZ; how it was run: as §1
[5] = tested on: Radical scavenging activity; experiment: Antioxidant activity assessed as DPPH free radical scavenging activity at 100 uM after 20 mins
How it was run: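 DPPH scavenging: compound solutions were added to DPPH in dioxane/ethanol and kept at ambient temperature for 20 min. Absorbance was read at 517 nm. The test–control difference was expressed as percent DPPH radical scavenging.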

[6] = tested on: Bacillus subtilis; experiment: Antibacterial activity against Bacillus subtilis NCIM 2063 after 24 hrs by microdilution susceptibility method; conditions: NCIM 2063, 24 h; how it was run: as §2
[7] = tested on: Curvularia lunata; experiment: Antifungal activity against Curvularia lunata NCIM 716 after 48 hrs by microdilution susceptibility method; conditions: NCIM 716, 48 h
How it was run: (§3)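 Broth microdilution MIC; fungal suspensions were inoculated into wells containing compound dissolved in DMSO. Incubation was at 36 °C for 48 h. MIC was recorded as the lowest concentration with no turbidity. Ketoconazole was the reference antifungal.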

[8] = tested on: Curvularia lunata; experiment: Antifungal activity against Curvularia lunata NCIM 716 at 200 ug/disk after 48 hrs by agar disk diffusion method; conditions: NCIM 716, 48 h, read-out: IZ
How it was run: (§4)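 Fungal disc diffusion on nutrient agar plates pre-inoculated with each fungus. 6 mm sterile paper discs carried the compound in DMSO at the stated amount per disc. Plates were held at 37 °C, and inhibition-zone diameter was measured after 48 h. Values are the mean of three independent triplicate readings.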

[9] = tested on: Fusarium solani; experiment: Antifungal activity against Fusarium solani NCIM 1330 after 48 hrs by microdilution susceptibility method; conditions: NCIM 1330, 48 h; how it was run: as §3
[10] = tested on: Aspergillus niger; experiment: Antifungal activity against Aspergillus niger NCIM 596 after 48 hrs by microdilution susceptibility method; conditions: NCIM 596, 48 h; how it was run: as §3
[11] = tested on: Klebsiella pneumoniae; experiment: Antibacterial activity against Klebsiella pneumoniae NCIM 2957 at 200 ug/disk after 24 hrs by agar disk diffusion method; conditions: NCIM 2957, 24 h, read-out: IZ; how it was run: as §1
[12] = tested on: Bacillus subtilis; experiment: Antibacterial activity against Bacillus subtilis NCIM 2063 at 200 ug/disk after 24 hrs by agar disk diffusion method; conditions: NCIM 2063, 24 h, read-out: IZ; how it was run: as §1
[13] = tested on: Klebsiella pneumoniae; experiment: Antibacterial activity against Klebsiella pneumoniae NCIM 2957 at 100 ug/disk after 24 hrs by agar disk diffusion method; conditions: NCIM 2957, 24 h, read-out: IZ; how it was run: as §1
[14] = tested on: Aspergillus niger; experiment: Antifungal activity against Aspergillus niger NCIM 596 at 100 ug/disk after 48 hrs by agar disk diffusion method; conditions: NCIM 596, 48 h, read-out: IZ; how it was run: as §4
[15] = tested on: Aspergillus niger; experiment: Antifungal activity against Aspergillus niger NCIM 596 at 200 ug/disk after 48 hrs by agar disk diffusion method; conditions: NCIM 596, 48 h, read-out: IZ; how it was run: as §4
[16] = tested on: Proteus vulgaris; experiment: Antibacterial activity against Proteus vulgaris NCIM 2027 at 100 ug/disk after 24 hrs by agar disk diffusion method; conditions: NCIM 2027, 24 h, read-out: IZ; how it was run: as §1
[17] = tested on: Proteus vulgaris; experiment: Antibacterial activity against Proteus vulgaris NCIM 2027 after 24 hrs by microdilution susceptibility method; conditions: NCIM 2027, 24 h; how it was run: as §2
[18] = tested on: Fusarium solani; experiment: Antifungal activity against Fusarium solani NCIM 1330 at 100 ug/disk after 48 hrs by agar disk diffusion method; conditions: NCIM 1330, 48 h, read-out: IZ; how it was run: as §4
[19] = tested on: Fusarium solani; experiment: Antifungal activity against Fusarium solani NCIM 1330 at 200 ug/disk after 48 hrs by agar disk diffusion method; conditions: NCIM 1330, 48 h, read-out: IZ; how it was run: as §4
[20] = tested on: Staphylococcus aureus; experiment: Antibacterial activity against Staphylococcus aureus NCIM 5021 after 24 hrs by microdilution susceptibility method; conditions: NCIM 5021, 24 h; how it was run: as §2
[21] = tested on: Staphylococcus aureus; experiment: Antibacterial activity against Staphylococcus aureus NCIM 5021 at 200 ug/disk after 24 hrs by agar disk diffusion method; conditions: NCIM 5021, 24 h, read-out: IZ; how it was run: as §1
[22] = Antioxidant activity assessed as nitric oxide production at 100 uM after 120 mins by Griess reagent method
How it was run: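 Nitric oxide assay with Griess read-out. At intervals, 0.5 ml of incubation solution was mixed with 0.5 ml Griess reagent (1% sulfanilamide, 0.1% N-naphthylethylenediamine dihydrochloride, 2% o-phosphoric acid in water). The control received an equal amount of solvent and was handled identically.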

[23] = tested on: Curvularia lunata; experiment: Antifungal activity against Curvularia lunata NCIM 716 at 100 ug/disk after 48 hrs by agar disk diffusion method; conditions: NCIM 716, 48 h, read-out: IZ; how it was run: as §4

Row | SMILES | zone of inhibition at 100 µg/disc [1] [mm] | zone of inhibition at 100 µg/disc [3] [mm] | zone of inhibition at 200 µg/disc [4] [mm] | inhibition [5] [%] | zone of inhibition at 200 µg/disc [8] [mm] | zone of inhibition at 200 µg/disc [11] [mm] | zone of inhibition at 200 µg/disc [12] [mm] | zone of inhibition at 100 µg/disc [13] [mm] | zone of inhibition at 100 µg/disc [14] [mm] | zone of inhibition at 200 µg/disc [15] [mm] | zone of inhibition at 100 µg/disc [16] [mm] | zone of inhibition at 100 µg/disc [18] [mm] | zone of inhibition at 200 µg/disc [19] [mm] | zone of inhibition at 200 µg/disc [21] [mm] | inhibition [22] [%] | zone of inhibition at 100 µg/disc [23] [mm] | further results
1 | N=C1ON=C(N)C1C(CS(=O)(=O)c1ccc(Cl)cc1)S(=O)(=O)c1ccc(Cl)cc1 (centres undefined) | 31 | 32 | 30 | 94.5 | 33 | 29 | 34 | 26 | 29 | 32 | 28 | 33 | 35 | 33 | 95.4 | 31 | MIC [2]: 100 µg/mL (≈ 210 µM); MIC [6]: 50 µg/mL (≈ 105 µM); MIC [7]: 50 µg/mL (≈ 105 µM); MIC [9]: 100 µg/mL (≈ 210 µM); MIC [10]: 50 µg/mL (≈ 105 µM); MIC [17]: 100 µg/mL (≈ 210 µM); MIC [20]: 50 µg/mL (≈ 105 µM)
2 | CC(=O)N1CCN(c2ccc(OCC3COC(Cn4ccnc4)(c4ccc(Cl)cc4Cl)O3)cc2)CC1 (centres undefined) [KETOCONAZOLE] | – | – | – | – | 44 | – | – | – | 36 | 39 | – | 38 | 42 | – | – | 41 | MIC [7]: 6.25 µg/mL (≈ 11.8 µM); MIC [9]: 12.5 µg/mL (≈ 23.5 µM); MIC [10]: 6.25 µg/mL (≈ 11.8 µM)
3 | O=C(N[C@H](CO)[C@H](O)c1ccc([N+](=O)[O-])cc1)C(Cl)Cl [CHLORAMPHENICOL] | 38 | 35 | 45 | – | – | 42 | 44 | 37 | – | – | 42 | – | – | 41 | – | – | MIC [2]: 12.5 µg/mL (≈ 38.7 µM); MIC [6]: 6.25 µg/mL (≈ 19.3 µM); MIC [17]: 12.5 µg/mL (≈ 38.7 µM); MIC [20]: 6.25 µg/mL (≈ 19.3 µM)
4 | Cc1ccc(S(=O)(=O)CC(C2C(N)=NC(=O)N=C2N)S(=O)(=O)c2ccc(C)cc2)cc1 (centres undefined) | 22 | 21 | 18 | 28.1 | 18 | 19 | 24 | 17 | 11 | 15 | 16 | 13 | 16 | 23 | 27.9 | 16 | –
5 | Cc1ccc(C(=O)CC(C(=O)c2ccc(C)cc2)C2C(N)=NC(=S)N=C2N)cc1 (centres undefined) | 21 | 20 | 18 | 32.3 | 18 | 20 | 24 | 18 | 14 | 16 | 16 | 15 | 19 | 21 | 29.4 | 15 | –
6 | NC1=NN=C(N)C1C(CC(=O)c1ccccc1)C(=O)c1ccccc1 (centres undefined) | 29 | 27 | 26 | 73.7 | 32 | 29 | 31 | 27 | 29 | 30 | 23 | 31 | 33 | 30 | 71.7 | 30 | –
7 | CN1C(=N)C(C(CS(=O)(=O)c2ccc(Cl)cc2)S(=O)(=O)c2ccc(Cl)cc2)C(=N)N(C)C1=O (centres undefined) | 15 | 16 | 13 | 31.6 | 21 | 14 | 17 | 12 | 15 | 17 | 11 | 16 | 19 | 18 | 30.2 | 17 | –
8 | CN1C(=N)C(C(CS(=O)(=O)c2ccccc2)S(=O)(=O)c2ccccc2)C(=N)N(C)C1=O (centres undefined) | 14 | 13 | 12 | 27.7 | 20 | 12 | 16 | 9 | 14 | 16 | 10 | 13 | 16 | 15 | 26.9 | 16 | –
